ChEMBL document CHEMBL2424530, “Synthesis, biological evaluation and molecular docking studies of pyrazole derivatives coupling with a thiourea moiety as novel CDKs inhibitors” (Eur J Med Chem, 2013)

Columns and labels:
[1] = Cytotoxicity against human H460 cells assessed as growth inhibition after 24 to 48 hrs by CCK8 assay; assay type: functional, cell-based; details: NCI-H460
How it was run: (§1)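 CCK8 proliferation assay: 1-5 × 10³ cells per well grew for 12 h, then were exposed to increasing compound concentrations in 10% FBS for 24 or 48 h. CCK8 dye was added for 1-2 h and plates were read on a multilabel counter. Percent inhibition or IC₅₀ was calculated against DMSO-treated control wells.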

[2] = biological target: Cyclin-dependent kinase 2 (Homo sapiens, UniProt P24941); experiment: Inhibition of human N-terminal hexahistidine-tagged CDK2 expressed in baculovirus infected Sf21 cells using histone H1 as substrate after 10 mins in presence of [gamma-32P]-ATP
[3] = tested on: A549; experiment: Cytotoxicity against human A549 cells assessed as growth inhibition after 24 to 48 hrs by CCK8 assay; assay type: functional, cell-based; how it was run: as §1
[4] = tested on: MCF7; experiment: Cytotoxicity against human MCF7 cells assessed as growth inhibition after 24 to 48 hrs by CCK8 assay; assay type: functional, cell-based; how it was run: as §1
[5] = biological target: Vascular endothelial growth factor receptor 2 (Homo sapiens, UniProt P35968); experiment: Inhibition of human VEGFR2 tyrosine kinase domain (Asp807 to Val1356) using poly-(Glu4-Tyr) as substrate incubated for 15 mins prior to ATP addition measured after 40 mins by DELFIA
Chain of Vascular endothelial growth factor receptor 2 (P35968 whole entry, the tested form may be a part): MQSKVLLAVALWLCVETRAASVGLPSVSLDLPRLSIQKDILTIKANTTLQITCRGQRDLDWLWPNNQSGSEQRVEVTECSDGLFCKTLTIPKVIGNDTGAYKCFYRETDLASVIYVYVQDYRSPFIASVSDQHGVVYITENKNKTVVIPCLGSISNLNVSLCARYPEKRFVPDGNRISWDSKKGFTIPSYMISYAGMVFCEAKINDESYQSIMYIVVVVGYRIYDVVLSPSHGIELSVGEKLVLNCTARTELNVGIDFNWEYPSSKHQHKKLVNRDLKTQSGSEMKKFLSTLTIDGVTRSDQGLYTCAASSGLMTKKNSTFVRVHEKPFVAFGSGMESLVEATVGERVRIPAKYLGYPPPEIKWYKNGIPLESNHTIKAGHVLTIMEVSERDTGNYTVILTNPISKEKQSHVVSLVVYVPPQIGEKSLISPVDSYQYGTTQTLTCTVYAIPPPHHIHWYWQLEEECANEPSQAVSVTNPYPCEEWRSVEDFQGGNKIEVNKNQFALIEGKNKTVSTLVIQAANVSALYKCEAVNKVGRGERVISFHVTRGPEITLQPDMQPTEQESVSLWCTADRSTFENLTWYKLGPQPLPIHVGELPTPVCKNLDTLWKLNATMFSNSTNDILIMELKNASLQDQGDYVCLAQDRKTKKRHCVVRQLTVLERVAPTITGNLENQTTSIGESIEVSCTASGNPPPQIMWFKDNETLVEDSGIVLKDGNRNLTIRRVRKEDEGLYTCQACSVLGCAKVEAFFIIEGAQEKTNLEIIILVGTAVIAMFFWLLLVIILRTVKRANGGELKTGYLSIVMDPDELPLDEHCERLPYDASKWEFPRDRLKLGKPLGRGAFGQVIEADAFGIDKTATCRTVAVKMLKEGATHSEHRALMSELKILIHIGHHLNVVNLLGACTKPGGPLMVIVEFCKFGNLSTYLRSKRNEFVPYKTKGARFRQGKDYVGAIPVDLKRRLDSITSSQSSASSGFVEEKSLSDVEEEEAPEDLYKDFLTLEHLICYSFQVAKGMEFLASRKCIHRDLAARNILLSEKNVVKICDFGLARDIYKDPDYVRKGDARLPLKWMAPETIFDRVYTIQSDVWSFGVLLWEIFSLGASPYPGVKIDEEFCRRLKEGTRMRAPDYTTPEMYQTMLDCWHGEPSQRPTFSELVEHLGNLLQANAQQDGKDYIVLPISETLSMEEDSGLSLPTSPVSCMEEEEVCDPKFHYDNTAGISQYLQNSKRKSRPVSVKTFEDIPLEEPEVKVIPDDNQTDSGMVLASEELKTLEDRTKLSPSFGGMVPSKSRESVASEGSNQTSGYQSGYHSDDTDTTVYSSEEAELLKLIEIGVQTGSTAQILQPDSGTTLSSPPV

[6] = biological target: Cyclin-dependent kinase 6 (Homo sapiens, UniProt Q00534); experiment: Inhibition of CDK6 (unknown origin) using histone H1 as substrate after 10 mins in presence of [gamma-32P]-ATP
Chain of Cyclin-dependent kinase 6 (Q00534 whole entry): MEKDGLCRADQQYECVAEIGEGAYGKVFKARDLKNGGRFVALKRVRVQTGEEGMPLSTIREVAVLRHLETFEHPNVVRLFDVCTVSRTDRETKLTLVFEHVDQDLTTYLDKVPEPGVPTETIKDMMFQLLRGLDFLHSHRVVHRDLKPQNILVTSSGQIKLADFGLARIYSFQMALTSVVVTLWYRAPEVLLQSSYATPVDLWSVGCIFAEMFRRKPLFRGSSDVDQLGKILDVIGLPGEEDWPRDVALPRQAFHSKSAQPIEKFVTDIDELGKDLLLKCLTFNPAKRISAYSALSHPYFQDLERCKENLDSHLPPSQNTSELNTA
How it was run: (§2)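 Radiometric kinase reaction in 50 mM Tris-HCl with ATP plus γ-³²P ATP, 10 mM MgCl₂, 5 mM DTT and histone H1 substrate. It ran 10 min with inhibitor and was stopped with 30% phosphoric acid. Mixtures were spotted on P81 paper and washed five times with 10 mM Tris-HCl (pH 8.0)/0.1 M NaCl. Spot radioactivity was imaged, and IC₅₀ was the concentration giving 50% inhibition.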

[7] = biological target: Cyclin-dependent kinase 5 (Homo sapiens, UniProt Q00535); experiment: Inhibition of CDK5 (unknown origin) using histone H1 as substrate after 10 mins in presence of [gamma-32P]-ATP; how it was run: as §2
Chain of Cyclin-dependent kinase 5 (Q00535 whole entry, the tested form may be a part): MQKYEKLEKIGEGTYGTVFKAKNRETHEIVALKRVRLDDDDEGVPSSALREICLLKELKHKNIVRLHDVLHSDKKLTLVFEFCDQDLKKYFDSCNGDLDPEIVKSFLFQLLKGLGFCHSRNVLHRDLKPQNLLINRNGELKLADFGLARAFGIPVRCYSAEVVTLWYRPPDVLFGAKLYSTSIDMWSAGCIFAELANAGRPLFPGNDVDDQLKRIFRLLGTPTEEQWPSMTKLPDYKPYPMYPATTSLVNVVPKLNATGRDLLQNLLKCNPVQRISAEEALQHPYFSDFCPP

[8] = biological target: Epidermal growth factor receptor (Homo sapiens, UniProt P00533); experiment: Inhibition of human C-terminal EGFR tyrosine kinase domain
Chain of Epidermal growth factor receptor (P00533 whole entry, the tested form may be a part): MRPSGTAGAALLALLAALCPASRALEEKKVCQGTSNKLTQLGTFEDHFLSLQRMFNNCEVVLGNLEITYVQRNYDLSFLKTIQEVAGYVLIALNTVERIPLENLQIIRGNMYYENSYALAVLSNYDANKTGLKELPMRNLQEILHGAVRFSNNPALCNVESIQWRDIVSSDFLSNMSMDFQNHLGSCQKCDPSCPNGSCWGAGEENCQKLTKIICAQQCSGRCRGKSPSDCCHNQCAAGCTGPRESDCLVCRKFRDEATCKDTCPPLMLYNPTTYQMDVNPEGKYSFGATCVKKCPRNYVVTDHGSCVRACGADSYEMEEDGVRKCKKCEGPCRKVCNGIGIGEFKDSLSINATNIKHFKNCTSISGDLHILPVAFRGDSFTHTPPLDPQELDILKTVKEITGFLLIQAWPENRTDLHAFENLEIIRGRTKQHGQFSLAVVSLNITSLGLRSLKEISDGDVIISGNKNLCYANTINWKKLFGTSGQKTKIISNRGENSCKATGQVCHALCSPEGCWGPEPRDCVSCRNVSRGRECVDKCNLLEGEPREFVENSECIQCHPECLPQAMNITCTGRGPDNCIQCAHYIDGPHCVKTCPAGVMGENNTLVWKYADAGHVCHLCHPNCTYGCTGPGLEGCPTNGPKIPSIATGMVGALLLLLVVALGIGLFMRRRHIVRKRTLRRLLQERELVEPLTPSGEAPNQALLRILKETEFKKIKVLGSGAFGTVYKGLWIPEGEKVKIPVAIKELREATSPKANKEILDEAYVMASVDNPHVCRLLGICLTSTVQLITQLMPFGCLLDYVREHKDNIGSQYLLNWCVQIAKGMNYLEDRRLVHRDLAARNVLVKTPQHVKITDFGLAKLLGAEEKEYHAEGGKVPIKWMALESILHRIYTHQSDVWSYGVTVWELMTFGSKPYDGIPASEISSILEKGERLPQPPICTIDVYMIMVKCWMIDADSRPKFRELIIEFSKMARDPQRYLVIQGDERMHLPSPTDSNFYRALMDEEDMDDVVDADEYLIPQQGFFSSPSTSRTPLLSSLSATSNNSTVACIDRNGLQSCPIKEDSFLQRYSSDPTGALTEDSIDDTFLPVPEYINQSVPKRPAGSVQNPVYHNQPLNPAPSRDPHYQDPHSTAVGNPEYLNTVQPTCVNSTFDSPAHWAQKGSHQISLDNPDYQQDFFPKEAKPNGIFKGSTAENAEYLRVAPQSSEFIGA

[9] = biological target: Cyclin-dependent kinase 4 (Homo sapiens, UniProt P11802); experiment: Inhibition of CDK4 (unknown origin) using histone H1 as substrate after 10 mins in presence of [gamma-32P]-ATP; how it was run: as §2
Chain of Cyclin-dependent kinase 4 (P11802 whole entry): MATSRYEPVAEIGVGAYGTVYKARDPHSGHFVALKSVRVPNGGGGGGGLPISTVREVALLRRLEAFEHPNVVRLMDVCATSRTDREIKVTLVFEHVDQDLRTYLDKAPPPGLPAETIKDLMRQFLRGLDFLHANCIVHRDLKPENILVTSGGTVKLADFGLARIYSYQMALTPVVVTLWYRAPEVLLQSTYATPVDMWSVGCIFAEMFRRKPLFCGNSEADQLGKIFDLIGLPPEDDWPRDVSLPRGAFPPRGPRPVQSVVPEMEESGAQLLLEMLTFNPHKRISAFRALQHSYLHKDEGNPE

[10] = biological target: Cyclin-dependent kinase 1 (Homo sapiens, UniProt P06493); experiment: Inhibition of CDK1 (unknown origin) using histone H1 as substrate after 10 mins in presence of [gamma-32P]-ATP; how it was run: as §2
Chain of Cyclin-dependent kinase 1 (P06493 whole entry): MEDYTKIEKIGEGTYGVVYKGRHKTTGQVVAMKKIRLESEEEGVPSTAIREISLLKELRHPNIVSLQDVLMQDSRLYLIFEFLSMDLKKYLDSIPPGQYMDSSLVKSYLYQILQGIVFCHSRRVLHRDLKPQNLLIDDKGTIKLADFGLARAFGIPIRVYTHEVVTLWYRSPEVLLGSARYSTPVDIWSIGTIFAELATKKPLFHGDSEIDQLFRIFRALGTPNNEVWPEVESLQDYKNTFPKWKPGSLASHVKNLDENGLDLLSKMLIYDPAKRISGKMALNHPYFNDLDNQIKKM

[11] = biological target: Cyclin-dependent kinase 7 (Homo sapiens, UniProt P50613); experiment: Inhibition of CDK7 (unknown origin) using histone H1 as substrate after 10 mins in presence of [gamma-32P]-ATP; how it was run: as §2
Chain of Cyclin-dependent kinase 7 (P50613 whole entry): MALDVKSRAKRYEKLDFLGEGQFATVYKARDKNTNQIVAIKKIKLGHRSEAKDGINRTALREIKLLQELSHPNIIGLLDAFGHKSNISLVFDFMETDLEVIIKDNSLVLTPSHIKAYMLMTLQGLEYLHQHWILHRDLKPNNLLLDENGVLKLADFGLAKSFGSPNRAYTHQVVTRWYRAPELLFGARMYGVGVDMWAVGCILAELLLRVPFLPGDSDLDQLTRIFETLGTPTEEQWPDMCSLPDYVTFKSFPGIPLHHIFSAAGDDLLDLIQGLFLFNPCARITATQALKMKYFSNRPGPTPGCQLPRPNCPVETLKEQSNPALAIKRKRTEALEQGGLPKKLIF

[12] = tested on: A549; experiment: Cell cycle arrest in human A549 cells assessed as accumulation at subG0 phase at 2 uM after 36 hrs by propidium iodide staining-based FACS flow cytometric analysis relative to control; assay type: functional
[13] = tested on: A549; experiment: Cell cycle arrest in human A549 cells assessed as accumulation at G0/G1 phase at 0.5 uM after 36 hrs by propidium iodide staining-based FACS flow cytometric analysis (reference value: 57.07%); assay type: functional
[14] = tested on: A549; experiment: Cell cycle arrest in human A549 cells assessed as accumulation at G2/M phase at 2 uM after 36 hrs by propidium iodide staining-based FACS flow cytometric analysis (reference value: 2.09%); assay type: functional
[15] = tested on: A549; experiment: Cell cycle arrest in human A549 cells assessed as accumulation at G0/G1 phase after 36 hrs by propidium iodide staining-based FACS flow cytometric analysis; assay type: functional
[16] = tested on: A549; experiment: Cell cycle arrest in human A549 cells assessed as accumulation at G0/G1 phase at 2 uM after 36 hrs by propidium iodide staining-based FACS flow cytometric analysis (reference value: 57.07%); assay type: functional
[17] = tested on: A549; experiment: Cell cycle arrest in human A549 cells assessed as accumulation at S phase at 2 uM after 36 hrs by propidium iodide staining-based FACS flow cytometric analysis (reference value: 40.84%); assay type: functional
[18] = tested on: A549; experiment: Cell cycle arrest in human A549 cells assessed as accumulation at S phase at 0.5 uM after 36 hrs by propidium iodide staining-based FACS flow cytometric analysis (reference value: 40.84%); assay type: functional
[19] = tested on: A549; experiment: Cell cycle arrest in human A549 cells assessed as accumulation at subG0 phase at 0.5 uM after 36 hrs by propidium iodide staining-based FACS flow cytometric analysis relative to control; assay type: functional
[20] = tested on: A549; experiment: Cell cycle arrest in human A549 cells assessed as accumulation at subG0 phase at 1 uM after 36 hrs by propidium iodide staining-based FACS flow cytometric analysis relative to control; assay type: functional
[21] = tested on: A549; experiment: Cell cycle arrest in human A549 cells assessed as accumulation at G2/M phase at 1 uM after 36 hrs by propidium iodide staining-based FACS flow cytometric analysis (reference value: 2.09%); assay type: functional
[22] = tested on: A549; experiment: Cell cycle arrest in human A549 cells assessed as accumulation at G2/M phase at 0.5 uM after 36 hrs by propidium iodide staining-based FACS flow cytometric analysis (reference value: 2.09%); assay type: functional
[23] = tested on: A549; experiment: Cell cycle arrest in human A549 cells assessed as accumulation at S phase at 1 uM after 36 hrs by propidium iodide staining-based FACS flow cytometric analysis (reference value: 40.84%); assay type: functional
[24] = tested on: A549; experiment: Cell cycle arrest in human A549 cells assessed as accumulation at G0/G1 phase at 1 uM after 36 hrs by propidium iodide staining-based FACS flow cytometric analysis (reference value: 57.07%); assay type: functional

Structure (SMILES) | IC50 [2] [nM] | IC50 [1] [nM] | IC50 [3] [nM] | IC50 [4] [nM] | also measured
Cc1ccc(NC(=S)NC(=O)c2cn(-c3ccccc3)nc2-c2ccc(C)cc2)cc1 | 52 | 3760 | 2830 | 5660 | 
Cc1ccc(-c2nn(-c3ccccc3)cc2C(=O)NC(=S)Nc2ccc(Cl)cc2)cc1 | 63 | 3650 | 3170 | 6210 | 
O=C(NC(=S)Nc1ccc(Cl)cc1)c1cn(-c2ccccc2)nc1-c1ccc(Cl)cc1 | 58 | 3260 | 3150 | 5360 | 
O=C(NC(=S)Nc1ccc(F)cc1)c1cn(-c2ccccc2)nc1-c1ccccc1 | 75 | 4210 | 3500 | 6820 | 
O=C(NC(=S)Nc1ccc(Cl)cc1)c1cn(-c2ccccc2)nc1-c1ccccc1 | 71 | 4020 | 3200 | 6230 | 
O=C(NC(=S)Nc1ccc(F)cc1)c1cn(-c2ccccc2)nc1-c1ccc(Cl)cc1 | 59 | 3640 | 3980 | 5990 | 
COc1ccc(NC(=S)NC(=O)c2cn(-c3ccccc3)nc2-c2ccccc2)cc1 | 56 | 3540 | 2500 | 5460 | IC50 [5]: > 5000 nM; IC50 [6]: 50 nM; IC50 [7]: 1500 nM; IC50 [8]: > 5000 nM; IC50 [9]: 42 nM; IC50 [10]: 610 nM; IC50 [11]: 1880 nM
Cn1cnc2c(NCc3ccccc3)nc(NCCO)nc21 [OLOMOUCINE] |  | 132000 | 130000 | 142000 | 
Cc1ccc(NC(=S)NC(=O)c2cn(-c3ccccc3)nc2-c2ccccc2)cc1 | 69 | 3960 | 2800 | 5900 | 

More lines, in order of falling IC50 [2], values ahead:

IC50 [2] [nM] | Structure (SMILES) | IC50 [1] [nM] | IC50 [3] [nM] | IC50 [4] [nM] | also measured
49 | O=C(NC(=S)Nc1ccc(F)cc1)c1cn(-c2ccccc2)nc1-c1ccc(F)cc1 | 3240 | 3540 | 5610 | 
47 | COc1ccc(NC(=S)NC(=O)c2cn(-c3ccccc3)nc2-c2ccc(C)cc2)cc1 | 3240 | 2390 | 5120 | IC50 [5]: > 5000 nM; IC50 [6]: 43 nM; IC50 [7]: 1420 nM; IC50 [8]: > 5000 nM; IC50 [9]: 40 nM; IC50 [10]: 584 nM; IC50 [11]: 1790 nM
44 | O=C(NC(=S)Nc1ccc(Cl)cc1)c1cn(-c2ccccc2)nc1-c1ccc(F)cc1 | 3090 | 2990 | 5470 | 
43 | Cc1ccc(NC(=S)NC(=O)c2cn(-c3ccccc3)nc2-c2ccc(F)cc2)cc1 | 2980 | 2080 | 5440 | 
42 | Cc1ccc(NC(=S)NC(=O)c2cn(-c3ccccc3)nc2-c2ccc(Cl)cc2)cc1 | 3120 | 2690 | 5980 | 
41 | Cc1ccc(-c2nn(-c3ccccc3)cc2C(=O)NC(=S)Nc2ccc(F)cc2)cc1 | 3980 | 3420 | 6420 | 
37 | COc1ccc(NC(=S)NC(=O)c2cn(-c3ccccc3)nc2-c2ccc(Cl)cc2)cc1 | 3010 | 2270 | 5240 | IC50 [5]: > 5000 nM; IC50 [6]: 42 nM; IC50 [7]: 1360 nM; IC50 [8]: > 5000 nM; IC50 [9]: 40 nM; IC50 [10]: 571 nM; IC50 [11]: 1650 nM
36 | COc1ccc(NC(=S)NC(=O)c2cn(-c3ccccc3)nc2-c2ccc(F)cc2)cc1 | 2860 | 1980 | 4890 | IC50 [5]: > 5000 nM; IC50 [6]: 33 nM; IC50 [7]: 1180 nM; IC50 [8]: > 5000 nM; IC50 [9]: 39 nM; IC50 [10]: 569 nM; IC50 [11]: 1640 nM
32 | COc1ccc(-c2nn(-c3ccccc3)cc2C(=O)NC(=S)Nc2ccc(F)cc2)cc1 | 3050 | 1430 | 4990 | 
30 | COc1ccc(-c2nn(-c3ccccc3)cc2C(=O)NC(=S)Nc2ccc(Cl)cc2)cc1 | 3010 | 1310 | 4760 | 
29 | COc1ccc(-c2nn(-c3ccccc3)cc2C(=O)NC(=S)Nc2ccc(C)cc2)cc1 | 2880 | 1250 | 4630 | 
25 | COc1ccc(NC(=S)NC(=O)c2cn(-c3ccccc3)nc2-c2ccc(OC)cc2)cc1 | 2570 | 750 | 4210 | Activity [12]: 0%; IC50 [5]: > 5000 nM; IC50 [6]: 29 nM; Activity [13]: 59.49%; Activity [14]: 7.52%; IC50 [7]: 1090 nM; Activity [15]: Dose-dependent effect; Activity [16]: 64%; Activity [17]: 28.48%; Activity [18]: 32.47%; IC50 [8]: > 5000 nM; Activity [19]: 0%; IC50 [9]: 35 nM; Activity [20]: 0%; Activity [21]: 2.99%; Activity [22]: 8.04%; IC50 [10]: 522 nM; Activity [23]: 34.48%; IC50 [11]: 1420 nM; Activity [24]: 62.53%
